Converted amounts (≈) assume the structure as drawn.
Experiments:
P388 [1] = assay: Log of the tumor cell population at the end of treatment at 25 mg/kg (ip) against P388 Lymphocytic Leukemia in mice; type: functional, Mus musculus
P388 [2] = assay: Median survival time of test animals compared to controls at 50 mg/kg (ip) against P388 Lymphocytic Leukemia in mice; type: functional, Mus musculus
In short: (§1)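 P388 leukemia cells were inoculated ip into male CDF1 mice. Treatment began 24 h later, given ip as five daily doses, either as a Klucel (hydroxypropylcellulose) suspension or as an aqueous solution. Acute toxicity was assessed on day 5 and results were read on day 30. The value is median survival of treated versus control mice, as % T/C.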

P388 [3] = assay: Median survival time of test animals compared to controls at 100 mg/kg (ip) against P388 Lymphocytic Leukemia in mice; type: functional, Mus musculus; in short: as §1
P388 [4] = assay: Median survival time of test animals compared to controls at 25 mg/kg (ip) against P388 Lymphocytic Leukemia in mice; type: functional, Mus musculus; in short: as §1
P388 [5] = assay: Weight difference at 12.5 mg/kg (ip)against P388 Lymphocytic Leukemia in mice; type: functional, Mus musculus
In short: (§2)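 P388 leukemia cells inoculated ip into male CDF1 mice; ip treatment started 24 h later, five daily doses, as Klucel (hydroxypropylcellulose) suspension or aqueous solution. Acute toxicity on day 5. Day-30 median survival of treated versus control mice expressed as % T/C. Weight difference is treated minus control, in grams.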

P388 [6] = assay: Weight difference at 50 mg/kg (ip)against P388 Lymphocytic Leukemia in mice; type: functional, Mus musculus
In short: (§3)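 Male CDF1 mice given 6×10^6 leukemia cells ip. Five daily ip doses beginning 24 h later, as Klucel suspension or aqueous solution. Acute toxicity on day 5; survival assessed on day 30. Weight difference reported as treated minus control (g).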

P388 [7] = assay: Weight difference at 25 mg/kg (ip)against P388 Lymphocytic Leukemia in mice; type: functional, Mus musculus; in short: as §3
[8] = Water solubility of the compound; type: ADME; conditions: read-out: S
In short: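 Excess bis(carbamate) (30-60 mg) in 2 mL distilled water, vortexed 10 min, filtered through Teflon wool and diluted. UV absorbance read at 291 nm. Concentration from a linear Beer's law calibration made with a salt standard (r = 0.998).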

P388 [9] = assay: Log of the tumor cell population at the end of treatment at 100 mg/kg (ip) against P388 Lymphocytic Leukemia in mice; type: functional, Mus musculus
P388 [10] = assay: Log of the tumor cell population at the end of treatment at 50 mg/kg (ip) against P388 Lymphocytic Leukemia in mice; type: functional, Mus musculus
P388 [11] = assay: Median survival time of test animals compared to controls at 12.5 mg/kg (ip) against P388 Lymphocytic Leukemia in mice; type: functional, Mus musculus; in short: as §2
P388 [12] = assay: Weight difference at 100 mg/kg (ip)against P388 Lymphocytic Leukemia in mice; type: functional, Mus musculus; in short: as §3
P388 [13] = assay: Log of the tumor cell population at the end of treatment at 12.5 mg/kg (ip) against P388 Lymphocytic Leukemia in mice; type: functional, Mus musculus
P388 [14] = assay: Weight difference at 20 mg/kg (ip)against P388 Lymphocytic Leukemia in mice; type: functional, Mus musculus
In short: (§4)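 Male CDF1 mice inoculated ip with P388 leukemia cells. Nine daily ip doses beginning 24 h later, as suspensions in Klucel or water. Acute toxicity evaluated day 5. Weight difference reported as treated minus control (g).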

B16 [15] = assay: Weight difference at 80 mg/kg (ip) against B16 melanocarcinoma in mice; type: functional, Mus musculus
In short: (§5)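 Female BDF1 mice given ip 0.5 mL of tumor brei (1.0 g tissue per 10 mL). Nine daily ip doses beginning 24 h later, as Klucel suspensions or a water/Tween-80 suspension. Acute toxicity scored day 5; survival read day 60. Cures counted per 10-animal group at day 60; weight difference reported as treated minus control (g).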

P388 [16] = assay: Log of the tumor cell population at the end of treatment at 20 mg/kg (ip) against P388 Lymphocytic Leukemia in mice; type: functional, Mus musculus
P388 [17] = assay: Log of the tumor cell population at the end of treatment at 40 mg/kg (ip) against P388 Lymphocytic Leukemia in mice; type: functional, Mus musculus
B16 [18] = assay: Median survival time of test animals compared to controls at 5 mg/kg (ip) against B16 melanocarcinoma in mice; type: functional, Mus musculus
In short: (§6)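 Female BDF1 mice received B16 tumor brei ip (0.5 mL of 1.0 g tissue per 10 mL). From 24 h later they got nine daily ip doses, suspended in Klucel or water/Tween-80. Acute toxicity was assessed on day 5 and survival was evaluated on day 60. The value is median survival as % T/C, with 10 mice per group and a positive control run in parallel.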

P388 [19] = assay: Median survival time of test animals compared to controls at 10 mg/kg (ip) against P388 Lymphocytic Leukemia in mice; type: functional, Mus musculus
In short: (§7)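 P388 leukemia cells were given ip to male CDF1 mice. Dosing started 24 h later: nine daily ip doses given as suspensions in Klucel (hydroxypropylcellulose) or in water. Toxicity day was day 5 and evaluation was on day 30. The value is % T/C of median survival time against untreated controls, with a parallel positive-control arm.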

B16 [20] = assay: Median survival time of test animals compared to controls at 40 mg/kg (ip) against B16 melanocarcinoma in mice; type: functional, Mus musculus; in short: as §6
B16 [21] = assay: Weight difference at 5 mg/kg (ip)against B16 melanocarcinoma in mice; type: functional, Mus musculus; in short: as §5
P388 [22] = assay: Median survival time of test animals compared to controls at 40 mg/kg (ip) against P388 Lymphocytic Leukemia in mice; type: functional, Mus musculus; in short: as §7
P388 [23] = assay: Weight difference at 80 mg/kg (ip)against P388 Lymphocytic Leukemia in mice; type: functional, Mus musculus; in short: as §4
B16 [24] = assay: Weight difference at 40 mg/kg (ip)against B16 melanocarcinoma in mice; type: functional, Mus musculus; in short: as §5
B16 [25] = assay: Weight difference at 10 mg/kg (ip)against B16 melanocarcinoma in mice; type: functional, Mus musculus; in short: as §5
B16 [26] = assay: Median survival time of test animals compared to controls at 10 mg/kg (ip) against B16 melanocarcinoma in mice; type: functional, Mus musculus; in short: as §6
B16 [27] = assay: No. of cures on day 60 at 10 mg/kg (ip) against B16 melanocarcinoma in mice; type: functional, Mus musculus; in short: as §5
B16 [28] = assay: No. of cures on day 60 at 80 mg/kg (ip) against B16 melanocarcinoma in mice; type: functional, Mus musculus; in short: as §5
P388 [29] = assay: Weight difference at 40 mg/kg (ip)against P388 Lymphocytic Leukemia in mice; type: functional, Mus musculus; in short: as §4
P388 [30] = assay: Weight difference at 2.5 mg/kg (ip)against P388 Lymphocytic Leukemia in mice; type: functional, Mus musculus; in short: as §4
P388 [31] = assay: Log of the tumor cell population at the end of treatment at 5 mg/kg (ip) against P388 Lymphocytic Leukemia in mice; type: functional, Mus musculus
B16 [32] = assay: No. of cures on day 60 at 40 mg/kg (ip) against B16 melanocarcinoma in mice; type: functional, Mus musculus; in short: as §5
P388 [33] = assay: Median survival time of test animals compared to controls at 5 mg/kg (ip) against P388 Lymphocytic Leukemia in mice; type: functional, Mus musculus; in short: as §7
P388 [34] = assay: Weight difference at 5 mg/kg (ip)against P388 Lymphocytic Leukemia in mice; type: functional, Mus musculus; in short: as §4
B16 [35] = assay: No. of cures on day 60 at 20 mg/kg (ip) against B16 melanocarcinoma in mice; type: functional, Mus musculus; in short: as §5
P388 [36] = assay: Log of the tumor cell population at the end of treatment at 80 mg/kg (ip) against P388 Lymphocytic Leukemia in mice; type: functional, Mus musculus
B16 [37] = assay: Median survival time of test animals compared to controls at 20 mg/kg (ip) against B16 melanocarcinoma in mice; type: functional, Mus musculus; in short: as §6
P388 [38] = assay: Log of the tumor cell population at the end of treatment at 10 mg/kg (ip) against P388 Lymphocytic Leukemia in mice; type: functional, Mus musculus
P388 [39] = assay: Median survival time of test animals compared to controls at 2.5 mg/kg (ip) against P388 Lymphocytic Leukemia in mice; type: functional, Mus musculus
In short: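 P388 leukemia cells given ip to male CDF1 mice; ip dosing began 24 h later, nine daily doses, as suspensions in Klucel (hydroxypropylcellulose) or water. Acute toxicity checked on day 5. Survival read on day 30 as median survival time of treated versus control mice (% T/C). Weight difference is treated minus control, in grams.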

B16 [40] = assay: Median survival time of test animals compared to controls at 80 mg/kg (ip) against B16 melanocarcinoma in mice; type: functional, Mus musculus; in short: as §6
P388 [41] = assay: Weight difference at 10 mg/kg (ip)against P388 Lymphocytic Leukemia in mice; type: functional, Mus musculus; in short: as §4
B16 [42] = assay: Weight difference at 20 mg/kg (ip)against B16 melanocarcinoma in mice; type: functional, Mus musculus; in short: as §5
P388 [43] = assay: Median survival time of test animals compared to controls at 20 mg/kg (ip) against P388 Lymphocytic Leukemia in mice; type: functional, Mus musculus; in short: as §7
P388 [44] = assay: Median survival time of test animals compared to controls at 80 mg/kg (ip) against P388 Lymphocytic Leukemia in mice; type: functional, Mus musculus; in short: as §7
B16 [45] = assay: No. of cures on day 60 at 5 mg/kg (ip) against B16 melanocarcinoma in mice; type: functional, Mus musculus; in short: as §5

## CC(C)NC(=O)OCc1c(COC(=O)NC(C)C)c(-c2ccc(Cl)c(Cl)c2)n2c1CC(OC(=O)CCC(=O)O)C2.CN(C)c1ccncc1 (centres undefined)
P388 [1]
  Log cell kill: -1.44
P388 [2]
  T/C: 111%
P388 [3]
  T/C: 125%
P388 [4]
  T/C: 107%
P388 [5]
  Weight change: -1.3 g
P388 [6]
  Weight change: -2.2 g
P388 [7]
  Weight change: -1.2 g
[8]
  solubility: 30 mM
P388 [9]
  Log cell kill: -1.08
P388 [10]
  Log cell kill: -1.39
P388 [11]
  T/C: 106%
P388 [12]
  Weight change: -1.8 g
Half life was determined
  half-life: 2.55 h
P388 [13]
  Log cell kill: -1.45

## CC(C)NC(=O)OCc1c(COC(=O)NC(C)C)c(-c2ccc(Cl)c(Cl)c2)n2c1CC(OC(=O)CN(C)C)C2 (centres undefined)
P388 [14]
  Weight change: -1.9 g
B16 [15]
  Weight change: -1.5 g
P388 [16]
  Log cell kill: -1.37
P388 [17]
  Log cell kill: -1.41
B16 [18]
  T/C: 106%
P388 [19]
  T/C: 128%
B16 [20]
  T/C: 174%
B16 [21]
  Weight change: 0.2 g
P388 [22]
  T/C: 144%
P388 [23]
  Weight change: -3.4 g
B16 [24]
  Weight change: -0.8 g
B16 [25]
  Weight change: 0.2 T-C
B16 [26]
  T/C: 152%
B16 [27]
  Cures: 0
B16 [28]
  Cures: 0
P388 [29]
  Weight change: -3.1 g
P388 [30]
  Weight change: 0.1 g
P388 [31]
  Log cell kill: -1.76
B16 [32]
  Cures: 1
P388 [33]
  T/C: 117%
P388 [34]
  Weight change: -1.3 g
B16 [35]
  Cures: 0
P388 [36]
  Log cell kill: -1.84
[8]
  solubility: 0.0196 mM (≈ 11.4 µg/mL)
B16 [37]
  T/C: 152%
P388 [38]
  Log cell kill: -1.61
P388 [39]
  Log cell kill: -1.96
  T/C: 101%
B16 [40]
  T/C: <100%
P388 [41]
  Weight change: -2 g
B16 [42]
  Weight change: 0.5 g
Half life was determined
  half-life: 4.13 h
P388 [43]
  T/C: 146%
P388 [44]
  T/C: 110%
B16 [45]
  Cures: 0

Reference: ChEMBL document CHEMBL1122293, “Synthesis, evaluation of chemical reactivity, and murine antineoplastic activity of 2-hydroxy-5-(3,4-dichlorophenyl)-6,7-bis(hydroxymethyl)-2,3-dihydro-1H- pyrrolizine bis(2-propylcarbamate) and 2-acyloxy derivatives as potential water-soluble prodrugs” (J Med Chem, 1983)
